High-throughput results from PubChem.
This is a sample that favours compounds with a hit; in the whole collection about 2.5% have one here.
SIAE primary – human SIAE inhibition, primary screen | inhibition, % at 9.66 µM | hit rate 0.69% among 370,000 | AID 1053197 | SIAE FP-Rh probe binding, fluorescence polarization;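 active = inhibition above a cutoff: mean of compounds within the control limits plus 3 SD of those, cut at about 17% in these data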;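 also: 0% = plate median of compound wells and 100% = probe without SIAE protein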
Target sequence (Q9HAT2 whole entry, looked up): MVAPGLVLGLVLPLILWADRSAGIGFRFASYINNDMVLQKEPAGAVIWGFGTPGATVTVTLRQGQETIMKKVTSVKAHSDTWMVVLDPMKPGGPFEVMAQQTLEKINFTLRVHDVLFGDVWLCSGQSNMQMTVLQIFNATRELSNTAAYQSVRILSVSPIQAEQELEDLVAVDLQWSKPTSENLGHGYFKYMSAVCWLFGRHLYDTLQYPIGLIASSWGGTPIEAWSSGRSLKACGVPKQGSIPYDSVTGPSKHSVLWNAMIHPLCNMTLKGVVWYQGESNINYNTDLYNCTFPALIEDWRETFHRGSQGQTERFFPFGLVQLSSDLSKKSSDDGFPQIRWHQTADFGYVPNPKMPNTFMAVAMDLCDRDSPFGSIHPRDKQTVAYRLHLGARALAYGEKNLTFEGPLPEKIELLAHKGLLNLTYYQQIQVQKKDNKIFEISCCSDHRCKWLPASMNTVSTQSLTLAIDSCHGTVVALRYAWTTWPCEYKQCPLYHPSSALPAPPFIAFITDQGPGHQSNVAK
TCR-CD3 inh – inhibitors of human TCR-CD3 interaction | TAMRA-labeled TCR probe fluorescence, biochemical | hit rate 0.37% among 360,000 | inhibition, % at 9.4 µM | AID 651800; in the data active = inhibition above about 19%;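 also: recombinant mutant TCR 2C K166C tagged with TAMRA read by polarization; 0% = receptor in buffer alone and 100% = receptor with positive control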
rCAG RNA binder – binds r(CAG) RNA repeats. hit rate 1.3% among 370,000. inhibition, % at 3 µM. AID 651821. r(CAG) RNA repeat, TO-PRO-1 dye displacement fluorescence;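 active = inhibition above the plate cutoff, the mean of all test compounds on that plate plus 3 SD, cut at about 35% in these data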;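 also: 0% = DMSO alone and 100% = 100 µM mitoxantrone as full dye displacement; higher means more dye released from RNA so lower well fluorescence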
HTRA1 inh – inhibitors of human serine peptidase HTRA1; Q92743; recombinant HTRA1, FP-rhodamine activity-based probe, fluorescence polarization; inhibition, % at 5.96 µM; hit rate 0.5% among 340,000; in the data active = inhibition above about 36%;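 also: 0% = enzyme with DMSO and 100% = wells lacking enzyme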
ABHD4 inh – inhibitors of mouse ABHD4; Q8VD66; purified mABHD4, FP-Rh probe fluorescence polarization; inhibition, % at 8.92 µM; hit rate 0.54% among 370,000; AID 720543;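 active = inhibition exceeding the mean over every tested compound plus 3 SD, cut at about 30% in these data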;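 also: 0% = plate median of compound wells and 100% = S159A mutant with DMSO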
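assay system = mABHD4 protein | compound dosing = single nominal dose of 8.92 µM, 0.89% DMSO final | read-out basis = percent inhibition of probe binding, normalized to plate controls | schedule = Enzyme–compound pre-incubation 45 min, then probe 60 min, both 25 °C | detection = fluorescence polarization, excitation 525 nm, emission 598 nm, BODIPY TMR filters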
mABHD4 conf – ABHD4 (mouse) inhibition, FP confirmation | inhibition, % at 8.92 µM | hit rate 55% among 1,800 | purified mABHD4, FP-Rh probe fluorescence polarization | shares compounds with ABHD4 inh | AID 720658;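 active = mean inhibition across replicates above the hit cutoff set in the primary screen, cut at about 30% in these data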;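 also: 0% = wild-type ABHD4 with DMSO and 100% = catalytically dead S159A mutant with DMSO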
Active calls of the source: *; i = inactive; . = no result shown; ! = repeats disagree.

SMILES	SIAE primary	TCR-CD3 inh	rCAG RNA binder	HTRA1 inh	ABHD4 inh	mABHD4 conf
COC(=O)C1CCCCN1C(=O)c1ccc2oc(Cc3ccccc3)nc2c1 (centres undefined)	-3.7	-5.8	-4.3	-0.9	-1.5	.
CC(C)(C)c1ccc(S(=O)(=O)/N=C2\C=C(NS(=O)(=O)c3ccccc3)C(=O)c3ccccc32)cc1	6.4	-1.9	58.7*	13.5	36.2*	59.9*
COc1ccc(C2CC(=O)Oc3cc(O)cc(O)c32)cc1 (centres undefined)	-2.6	-7.6	0.8	-4.8	-3.8	.
CCCCOCCCNC(=S)Nc1ccc(S(=O)(=O)N2CCOCC2)cc1	-1.9	1.6	2.0	-0.8	-9.8	.
Nc1[nH]c(C(=O)c2ccc(Br)cc2)c(-c2ccc(F)cc2)c1C(=O)NCCc1c[nH]c2ccccc12	5.8	-0.7	6.4	.	32.8*	26.3
COc1ccc(OC)c(N2Cc3cc(C)c(C)cc3C2)c1	9.4	-0.7	12.1	30.7	30.2*	35.8*
CCCCn1c(N)c(N(CCOC)C(=O)c2ccc(-c3ccc(Cl)cc3)o2)c(=O)[nH]c1=O	-3.9	3.1	0.6	-9.2	2.1	.
Nc1nc(Nc2ccccc2F)nc(NCc2ccco2)c1[N+](=O)[O-]	-4.3	0.9	13.7	-24.3	-19.3	.
CN(C(=O)Cn1cnc2ccccc2c1=O)C1CCS(=O)(=O)C1 (centres undefined)	6.8	-2.7	0.6	-1.8	49.7*	-9.3
CN(C)c1ccc(C=C2C=CC=C2)cc1	3.5	0.5	7.3	21.4	9.4	.
CNC[C@@H](Cc1ccccc1)NC[C@@H](CC1CCCCC1)NCCCc1ccccc1	5.4	8.4	16.1	3.7	38.5*	46.1*
O=C(Nc1ccc2cn[nH]c2c1)c1c(Cl)cccc1Cl	-1.4	2.0	3.3	-7.5	-2.0	.
CCOc1ccc2[nH]c3c(N4CCc5ccccc5C4)ncnc3c2c1	16.1	-2.9	5.5	.	34.9*	53.3*
O=C1C=C(Nc2ccc(O)cc2)CC(c2ccco2)C1 (centres undefined)	-5.6	0.9	8.8	25.6	43.9*	18.7
CCCCCCSc1ccc(-c2nc3ccccn3c2NCCCC)cc1	5.3	2.5	-3.6	-0.4	43.9*	50.2*
CC/C(C)=C1\SC(N2CCN(c3cccc(C(F)(F)F)c3)CC2)=NC1=O	2.0	-0.2	-1.4	-5.3	0.5	.
CN(C(=O)COC(=O)c1ccc2[nH]c3c(c2c1)CCCC3)C1CCS(=O)(=O)C1 (centres undefined)	-4.7	-2.9	1.5	2.1	-1.3	.
COc1ccc(/C(C)=N/Nc2cccc(C(=O)O)c2)cc1OC	2.8	8.6	2.7	-4.2	9.3	.
CCOC(=O)C(=O)Nc1nc(-c2ccc3c(c2)CCN3C(=O)C2CC2)c(C)s1	-0.3	5.8	8.4	-1.8	38.9*	18.5
Cc1cc(O)ccc1N/C=C/c1onc(C)c1[N+](=O)[O-]	3.6	7.8	11.9	34.5	55.6*	0.1
CCOC(=O)N1CCN(S(=O)(=O)c2ccc(F)c(C(=O)Nc3ccc(C)c(Cl)c3)c2)CC1	-15.3	1.9	4.1	-47.3	-18.5	.
COc1cc(Br)c(CC2c3cc(OC)c(OC)cc3CCN2C)cc1OC (centres undefined)	3.9	-1.2	3.9	3.5	3.9	.
COc1cc2ccc(C(C)=NOC(C)=O)cc2cc1OC	-1.6	-4.5	0.4	2.5	-5.5	.
Cc1cc(C)n(-c2ccc(C(C)C)cc2)c(=O)c1C#N	-0.1	1.9	-4.0	3.9	-0.4	.
O=C(COc1ccccc1)N=C1SC2CS(=O)(=O)CC2N1c1ccc(F)cc1 (centres undefined)	3.8	4.3	0.0	4.2	33.8*	0.0
SMILES	SIAE primary	TCR-CD3 inh	rCAG RNA binder	HTRA1 inh	ABHD4 inh	mABHD4 conf
O=C(Nc1ccc(F)cc1)OCCN1C(=O)CCC12CCC(c1ccc(Cl)cc1)CC2 (centres undefined)	9.2	.	1.4	.	-2.5	.
O=C(O)c1ccc(S(=O)(=O)c2ccc3c(c2)C(=O)N(c2ccc(O)cc2)C3=O)cc1	7.6	11.2	0.6	14.4	91.9*	-17.6
Cc1ccc(NC(=S)NNC(=O)c2cnccn2)cc1	12.1	.	1.6	.	52.2*	59.0*
Cc1ccc(C)c(NC(=S)NNC(=O)c2cc3c(s2)CCC(C)C3)c1 (centres undefined)	3.0	-8.7	30.7	-0.9	14.6	.
O=C(N/N=C/c1ccccc1F)C(=O)N1CCCCCC1	1.3	4.5	3.1	5.2	2.7	.
NC(=O)c1nc(-c2cccs2)nc2c1[nH]c(=O)n2-c1ccc(F)cc1	-8.9	2.4	0.5	2.1	1.2	.
Cc1cc(C(=O)O)ccc1-n1c(C)cc(/C=C(/C#N)C(=O)Nc2ccccc2)c1C	-1.3	4.1	16.2	.	45.8*	3.4
NCCOc1ccc(C23CC4CC(CC(C4)C2)C3)cc1	0.1	-2.8	14.7	11.0	31.7*	37.4*
COc1ccc(-c2c(C(=O)c3ccc(Br)cc3)[nH]c(N)c2C(=O)NCCc2c[nH]c3ccccc23)cc1OC	8.3	2.9	11.6	.	33.1*	24.3
COc1cccc(C2(O)CCN(C(=O)C3CC3)CC2)c1	-2.5	-2.0	0.1	9.7	-4.1	.
CN(C)c1ccc(P(=O)(CC(=O)N/N=C/c2ccc(C#N)cc2)OCCCl)cc1 (centres undefined)	10.1	-1.5	-3.8	-3.8	-4.8	.
Nc1cc2c(cc1Br)[nH]c(=O)c1ccccc12	-2.9	0.8	12.9	27.8	31.1*	31.1*
CCN1C(=O)c2cccc3c(N)ccc(c23)C1=O	8.7	12.5	i	24.4	33.3*	58.0*
Cc1cccc(NC(=O)NNC(=O)c2ccc3ccccc3c2)c1	0.4	-0.8	2.0	-8.1	-3.7	.
COc1cccc2c(=O)c3c([nH]c12)OC(C)(C)C3	4.2	-4.7	0.7	0.8	3.6	.
COc1ccc(C(=O)NNC(=O)c2ccc3ccccc3c2)cc1	-4.1	4.6	0.9	-0.3	-3.0	.
CCOc1ccc(NC(=O)c2ccc(NCC(=O)N3CCCCCC3)cc2)cc1	0.2	8.1	-1.4	-1.1	-3.8	.
O=C(O)C1Cn2c(nc3c(c2=O)C2(CCCC2)Cc2ccccc2-3)S1 (centres undefined)	1.8	-1.4	19.5	4.2	41.6*	41.6*
Cc1cc2ccccn2c1C(=O)c1ccc(NN)c([N+](=O)[O-])c1	8.1	-2.5	11.5	-0.8	33.4*	17.0
O=C(OCC1OC(n2ncc(=O)[nH]c2=O)C(OC(=O)c2ccccc2)C1OC(=O)c1ccccc1)c1ccccc1 (centres undefined)	-20.5	-1.6	30.9	-154.0	-51.1	.
CC(C)OC(=O)CSc1nnc(-c2cnccn2)n1C	-1.7	2.4	-0.3	2.8	116.3*	-14.2
COc1cccc2c(=O)c3cccc(N)c3[nH]c12	6.4	17.9	28.7	31.6	58.1*	65.6*
CCCCOc1cc(NCc2ccccc2)c2ncn(C(C)C)c2c1	11.1	7.5	-8.2	17.4	36.9*	90.6*
